HTR1A agonist – agonists of human 5-HT1a serotonin receptor | P08908 | CHO 5-HT1a Ga15 NFAT-bla reporter, FRET ratio; 0% basal, 100% maximal reference agonist | activation, % at 10 µM | actives 0.56% (n = 65,000);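 active means activation above the screen-wide mean activation plus 3 SD, cut at about 19% in these data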;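 further: 0% = DMSO wells and 100% = 5-CT at EC100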
HEK293 NFkB inh – lowers PMA/ionomycin-induced NF-kB signal in HEK293 cells | HEK-293 NF-kB luciferase reporter, luminescence | inhibition, % at 3 µM | actives 0.21% (n = 62,000);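 active means inhibition above the mean of all tested compounds plus 3 SD, cut at about 40% in these data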;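 further: 0% = stimulated DMSO wells and 100% = 10 µM reference inhibitor 5653914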
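System: NF-kB luciferase reporter HEK-293 cells | Replication: Single test | Control set: DMSO vs reference inhibitor | Evaluation: % inhibition | Schedule: 1 h pretreatment, 16 h stimulation, 37 °C | Probe or stimulus: PMA with ionomycin | Compound dosing: One dose, 3 µM | Detection: Luciferase luminescence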
5HT1a antag – antagonists of human 5-HT1a serotonin receptor; P08908; AID 612; inhibition, % at 10 µM; CHO 5-HT1a Ga15 NFAT-bla reporter, antagonist mode; actives 0.68% (n = 62,000);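 active means inhibition above the mean of all tested compounds plus 3 SD, cut at about 43% in these data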;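 further: receptor stimulated by 5-CT agonist at 100 nM near EC80; beta-lactamase reporter measured by ratiometric fluorescence of a cleavable substrate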
HTR1E antagonist – antagonists of human 5-HT1E serotonin receptor. actives 0.99% (n = 65,000). AID 571. inhibition, % at 6 µM. CHO 5-HT1E Ga15 NFAT-bla reporter, FRET, antagonist;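 active means inhibition above a set limit, the mean inhibition across every tested compound plus 3 SD, cut at about 29% in these data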;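 further: signal is the 460 over 535 nm emission ratio of beta-lactamase substrate; 0% = agonist plus DMSO wells and 100% = wells without agonist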
Target sequence (P28566 whole entry, looked up): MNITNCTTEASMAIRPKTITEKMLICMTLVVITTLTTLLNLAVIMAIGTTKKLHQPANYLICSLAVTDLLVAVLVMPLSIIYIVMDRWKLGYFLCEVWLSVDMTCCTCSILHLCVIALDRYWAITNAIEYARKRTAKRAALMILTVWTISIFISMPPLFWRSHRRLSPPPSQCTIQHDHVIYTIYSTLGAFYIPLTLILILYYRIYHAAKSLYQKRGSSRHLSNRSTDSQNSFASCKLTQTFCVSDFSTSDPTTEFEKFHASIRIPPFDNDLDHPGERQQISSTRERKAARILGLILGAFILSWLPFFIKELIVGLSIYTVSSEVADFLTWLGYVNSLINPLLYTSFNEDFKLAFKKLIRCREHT
HTR1E agonist – activates the human 5-HT1E serotonin receptor. P28566. CHO 5-HT1E Ga15 NFAT-bla reporter, FRET; 0% DMSO wells, 100% control agonist wells. activation, % at 6 µM. actives 0.69% (n = 65,000);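 active means activation above a set limit, the screen-wide mean activation plus 3 SD, cut at about 8.5% in these data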;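 further: 100% = positive control agonist at 1 µM giving full maximal response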
* marks the source's active call; other numbers are inactive results; . = not tested or not shown. Hits are enriched below; roughly 2.6% of the tested compounds scored in any of these assays.

SMILES	HTR1A agonist	HEK293 NFkB inh	5HT1a antag	HTR1E antagonist	HTR1E agonist
CSc1nnc2c3ccccc3n(CCc3ccccc3)c2n1	-1	58*	17	16	0
O=C(Nc1nc2ccccc2[nH]1)c1ccccc1F	-2	61*	2	6	0
Cc1[nH]c2ccccc2c1C(O)CN1CCN(c2cccc(C(F)(F)F)c2)CC1 (configuration not stated)	46*	-2	37	11	14*
Cc1ccc(-c2nnc(N3CCCCC3)c3ccccc23)cc1S(=O)(=O)N1CCN(C)CC1	3	16	4	31*	-1
Cc1ccc(CN2C(=O)CCC2C(=O)NCCCN2CCC(C)CC2)cc1 (configuration not stated)	-2	5	5	-4	-1
COc1ccc(C2=Nn3c(nnc3-c3ccc(OC)cc3)SC2)cc1	-1	25	43*	79*	0
Cc1sc2ncnc(Oc3ccc(-n4ccnc4)cc3)c2c1C	298*	1	6	4	0
COc1cc2c(cc1OC)-c1cc(N3CCCc4ccccc43)nc(=O)n1CC2	2	24	13	64*	2
CCOC(=O)c1[nH]c(C)c(C(=O)OCC)c1C	-1	6	-17	5	0
CCN(CC)C(=O)C(C)N(C#N)c1nc(NC(C)C)nc(NC(C)C)n1 (configuration not stated)	1	10	-2	3	-1
CCCOc1ccc(N2C(=O)CC(N3CCN(c4nc5ccccc5s4)CC3)C2=O)cc1 (configuration not stated)	1	16	-18	-18	4
CN1CCN(S(=O)(=O)c2ccc(NC(=O)c3csc4ccccc34)cc2)CC1	-2	6	15	35*	0
COc1ccc(CC(=O)Nc2cccc(-c3nnc(-c4ccc(C)cc4)o3)c2)cc1OC	-1	6	-6	34*	0
COc1ccccc1N1CCN(c2cc(N3CCCC3)nc(C)n2)CC1	0	13	7	2	0
Cc1c(Cc2ccccc2)c(=O)oc2c(CN(C)C)c(O)c(Cl)cc12	20*	10	-44	-9	8
O=S(=O)(Nc1nc2ccccc2nc1Nc1ccc2c(c1)OCCO2)c1cccs1	0	16	23	-1	1
COc1ccc2c(c1)c1nnc(SCC(=O)N3C(C)CCCC3C)nc1n2C (configuration not stated)	5	21	-23	16	2
O=C(NCc1ccc2c(c1)OCO2)C1CCN(Cc2cnn(-c3ccccc3)c2-n2cccc2)CC1	0	18	-4	0	12*
N#CCCS(=O)(=O)c1nnnn1-c1ccccc1	0	34	87*	79*	-1
COc1cccc(-c2nnc3n2N=C(c2cc(OC)ccc2OC)CS3)c1	1	17	12	44*	-1
Cc1ccc(C(=O)CSC2=C(C#N)C(c3ccco3)C3=C(CC(C)(C)CC3=O)N2)cc1 (configuration not stated)	-3	19	-3	10	2
CCN(CC)c1ccc2c(Cl)c(Br)c(=O)oc2c1	-19	2	95*	91*	1
CC(=O)OC(C(=O)NC1CCCCC1)c1ccc(C)cc1 (configuration not stated)	-4	11	16	7	32*
COc1ccc(C(=O)OCCNC(=O)c2c(Cl)nc3ccccn23)cc1	5	24	4	35*	1
Cn1nc(CC(=O)Nc2ccc(N3CCN(C(=O)OC(C)(C)C)CC3)cc2)c2ccccc2c1=O	1	45*	8	3	0
SMILES	HTR1A agonist	HEK293 NFkB inh	5HT1a antag	HTR1E antagonist	HTR1E agonist
CCOCCCNC(=O)CN1CCN(Cc2ccccc2C)C1=O	-5	14	9	-3	-1
O=C(Cn1nc(-c2ccc3c(c2)OCCO3)ccc1=O)Nc1ccc(N2CCOCC2)cc1	4	16	-7	-5	0
Cc1[nH]c2ccccc2c1C(=O)CN1CCCCC1CCO (configuration not stated)	-1	10	1	-8	0
Clc1ccc(-c2nnc3sc(-c4ccc(Br)o4)nn23)c(Cl)c1	-1	8	-17	1	1
CCCCCn1c(C(C)NC(=O)CCC)nc2ccccc21 (configuration not stated)	-4	9	-4	-24	1
CCn1ncc(C2=NOC(C(=O)NCc3ccc(OC)cc3)C2)c1C (configuration not stated)	0	12	3	-9	-1
CCOC(=O)c1ccc(NS(=O)(=O)CC)cc1	-1	7	-8	-3	0
N#C/C(=C(/O)COC(=O)Cc1c[nH]c2ccccc12)c1nc2ccccc2[nH]1	32*	4	12	-1	5
COc1c2c(nc3occc13)C(CCC(C)(C)O)(OC)C(O)CC2 (configuration not stated)	-2	10	-11	-13	26*
COc1ccc2[nH]c3c(N4CCN(Cc5ccc6c(c5)OCO6)CC4)ncnc3c2c1	2	.	.	29*	-1
Cc1ccc(-c2cnc(N)n2C)cc1C	3	16	11	-6	38*
CC(C)(C)N(C=C(Cl)Cl)C(=O)NC1CCCCC1	-2	9	-22	-5	0
Cc1[nH]c2ccc(C(=O)OCCN(C)C)cc2c1C	0	4	-11	-6	31*
Cc1ccccc1N1CCN(Cc2cccc(C(=O)O)c2)CC1	0	8	8	4	22*
CC1=C(C(=O)OC2CCCCC2)C(c2ccc(C)o2)C2=C(CCCC2=O)N1 (configuration not stated)	-2	19	25	30*	0
CC1=C(C(=O)OC2CCCCC2)C(c2ccco2)C2=C(CC(C)(C)CC2=O)N1 (configuration not stated)	0	8	23	44*	0
COc1ccc2c(c1OC)C(=O)N1c3ccccc3C(=O)N(c3ccccc3)C21 (configuration not stated)	6	.	.	17	-1
CCSc1nc2cc(OC)c(OC)cc2c(=O)n1CC	-4	13	2	18	0
Cc1ccc(S(=O)(=O)N[C@H](C(=O)N2CCC(C(=O)N3CCC[C@H]3C(=O)O)CC2)C(C)C)cc1	-4	20	4	8	1
Cc1ccc(C(=O)C2CCN(CC(=O)Nc3ccc4c(c3)OCCO4)CC2)cc1	0	16	-12	-4	2
CCc1nn(C(C)C(=O)N2CCN(Cc3ccccc3)CC2)c(=O)c2cc3occc3n12 (configuration not stated)	0	32	-5	-10	16*
COc1ccc(NC(=O)C2CCN(Cc3cnn(-c4ccccc4)c3-n3cccc3)CC2)cc1OC	-2	3	13	1	0
CCn1cc(C(=O)NCc2cccs2)c(=O)c2cc(S(=O)(=O)N3CCOCC3)ccc21	-2	16	-9	3	0
O=C(Nc1ccc(N2CCN(C(=O)c3ccco3)CC2)c(Cl)c1)c1cc2ccccc2o1	4	9	27	38*	3

Source: PubChem
